Among the data in ChEMBL document CHEMBL4251709, “Synthesis, Biological Investigation, and Structural Revision of Sielboldianin A” (J Nat Prod, 2018) are IC50 values, retold here.

The subject of one assay is K562. The assay is described as follows: Cytotoxicity against human K562 cells assessed as inhibition of cell growth after 5 days by MTT assay. Conditions: K562, 120 h. It counts as cell-based. In a few lines:
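K562 cells kept in antibiotic-free RPMI with 2-mercaptoethanol (2 μM), L-glutamine (2 mM) and 10% FCS. 100 μL of cells at 40 000 cells/mL were mixed with 100 μL of serially diluted compound (DMSO stock) in medium, with a drug-free control. Incubation 5 days, 37 °C, 5% CO2. MTT (3 mg/mL) for 3 h, formazan taken up in DMSO, read at 540 and 690 nm. IC50 as % of control growth, three experiments.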

For assay [1], the system named is HepG2. Description: Antioxidant activity in human HepG2 cells assessed as inhibition of ABAP-induced peroxyl radical generation incubated for 60 mins measured for 60 mins by DCFH-DA probe based fluorescence assay. It counts as functional, cell-based. Conditions: HepG2, 1 h. The gist of the method:
(§1)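 HepG2 cells grown in MEM Earle's with gentamycin, L-alanyl-L-glutamine, nonessential amino acids, sodium pyruvate and 10% FBS at 37 °C, 5% CO2. 80 000 cells per well were seeded 24 h ahead, ~50% confluent at testing. Sesquiterpenoids were dissolved in DMSO, giving 1% DMSO final in all wells including controls. IC50 from dose–response Hill-slope fit, three experiments, mean ± SD.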

Assay [2] concerns HepG2. Description: Antioxidant activity in human HepG2 cells assessed as inhibition of cumene hydroperoxide-mediated lipid peroxidation incubated for 60 mins followed by cumOOH addition for 60 mins measured for 60 mins by C11-BODIPY probe based fluorescence assay. The format is functional, cell-based. Conditions: HepG2, 1 h. The gist of the method: as §1

A word on the IC50: it is the concentration at which inhibition is half-maximal. Regarding `Cc1ccc([C@]2(C)CC[C@@H](C(C)(C)O)O2)cc1`, the IC50 with K562 is more than 50 µM; in the assay with HepG2 [1], more than 100 µM; in the assay on HepG2 [2], more than 100 µM.
In the case of `Cc1ccc([C@]2(C)CC[C@@H](C(C)(C)O)O2)cc1O`, the IC50 in the assay on K562 was more than 50 µM; with HepG2 [1], 18 µM; in the assay on HepG2 [2], 31 µM.
In the same order, the values of `CC(C)=CCC[C@](C)(O)c1ccc(C)cc1` are more than 50 µM, more than 100 µM and more than 100 µM.
The corresponding values for `O=c1c(O)c(-c2ccc(O)c(O)c2)oc2cc(O)cc(O)c12` [QUERCETIN] are 2.5 µM, 65 µM and 12 µM.
